ChEMBL document CHEMBL1137196, “Non-peptide oxytocin agonists” (Bioorg Med Chem Lett, 2004)

Experiments:
[1] = biological target: Oxytocin receptor (Homo sapiens) (UniProt P30559); experiment: Agonist activity against Oxytocin receptor relative to oxytocin at 3 uM
Vasopressin V2 receptor = Vasopressin V2 receptor (Homo sapiens, UniProt P30518); experiment: Effective concentration for human Vasopressin V2 receptor
How it was run: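 293 cells in phenol red-free DMEM with penicillin and 10% foetal calf serum were dual-transfected with V2 receptor and CRE-luciferase constructs, then grown 24 h at 37°C/5% CO2 before and after plating. Compounds came from 10 mM DMSO stocks (0.1% DMSO final). Luciferase was measured after 5 h at 37°C. EC50 from a 4-parameter logistic fit; mean ± SD (n≥3), or mean ± range where n=2.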

Oxytocin receptor = biological target: T1, Oxytocin receptor (Homo sapiens, UniProt P30559); experiment: Effective concentration for human Oxytocin receptor
T1 sequence (P30559 whole entry): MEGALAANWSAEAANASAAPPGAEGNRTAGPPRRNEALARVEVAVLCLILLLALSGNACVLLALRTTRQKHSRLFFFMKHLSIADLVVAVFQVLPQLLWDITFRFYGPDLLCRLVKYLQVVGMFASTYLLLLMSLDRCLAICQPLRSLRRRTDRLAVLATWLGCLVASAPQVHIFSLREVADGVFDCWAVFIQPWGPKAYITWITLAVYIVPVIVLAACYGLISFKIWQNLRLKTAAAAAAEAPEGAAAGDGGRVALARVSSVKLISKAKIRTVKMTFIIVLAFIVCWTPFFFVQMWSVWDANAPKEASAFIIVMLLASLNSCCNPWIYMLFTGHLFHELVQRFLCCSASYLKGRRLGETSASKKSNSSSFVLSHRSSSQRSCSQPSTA
How it was run: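 CHO cells kept in phenol red-free DMEM with penicillin and 10% foetal calf serum, dual-transfected with human OT receptor and NFAT-luciferase constructs, then grown 24 h at 37°C/5% CO2 before and after plating. Compounds were diluted from 10 mM DMSO stocks (0.1% DMSO final). Luciferase was read after 5 h at 37°C. EC50 came from a 4-parameter logistic fit; mean ± SD (n≥3), or mean ± range where n=2.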

Sequence of Vasopressin V2 receptor (P30518 whole entry): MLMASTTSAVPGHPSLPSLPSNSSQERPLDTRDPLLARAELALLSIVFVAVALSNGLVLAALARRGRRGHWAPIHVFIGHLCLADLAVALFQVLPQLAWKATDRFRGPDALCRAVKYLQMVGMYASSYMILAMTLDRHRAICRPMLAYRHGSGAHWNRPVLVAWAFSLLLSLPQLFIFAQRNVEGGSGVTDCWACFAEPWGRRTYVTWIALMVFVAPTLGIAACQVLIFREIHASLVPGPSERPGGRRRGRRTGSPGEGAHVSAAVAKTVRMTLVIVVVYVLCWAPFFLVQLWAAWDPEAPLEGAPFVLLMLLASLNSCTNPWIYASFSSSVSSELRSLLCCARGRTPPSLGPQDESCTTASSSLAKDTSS

Compound | Relativity [1] | EC50 (Vasopressin V2 receptor) | EC50 (Oxytocin receptor)
Cc1ccn(-c2ccc(C(=O)N3Cc4cccn4Cc4ccccc43)c(Cl)c2)n1 | < 10% | – | –
CO[C@@H]1C[C@@H](C(=S)NCCc2ccccn2)N(C(=O)NCc2ccc(C(=O)N3CCCCc4sccc43)cc2Cl)C1 | – | 200 nM | 470 nM
CO[C@@H]1C[C@@H](C(=O)NCCc2ccccn2)N(C(=O)NCc2ccc(C(=O)N3CCCCc4sccc43)cc2Cl)C1 | – | 570 nM | 1500 nM
CN1CCCN(C(=S)[C@@H]2CCCN2C(=O)NCc2ccc(C(=O)N3CCCCc4sccc43)cc2Cl)CC1 | – | 1800 nM | 810 nM
CC(C)NC(=O)C[C@H]1CCCN(C(=O)c2ccc(N3CCCC3)cc2Cl)c2ccccc21 | < 10% | – | –
CO[C@@H]1C[C@@H](C(=O)N2CCC(N3CCCCC3)CC2)N(C(=O)NCc2ccc(C(=O)N3CCCCc4sccc43)cc2Cl)C1 | – | 1200 nM | 2200 nM
CO[C@@H]1C[C@@H](C(=O)NCCN(C)C)N(C(=O)NCc2ccc(C(=O)N3CCCCc4sccc43)cc2Cl)C1 | – | 1800 nM | > 10000 nM
Cc1cc(C(=O)N2CCCCc3sccc32)ccc1CNC(=O)N1CCC[C@H]1C(=S)N1CCCN(C)CC1 | – | 890 nM | 640 nM
CO[C@@H]1C[C@@H](C(=O)N2CCCN(C)CC2)N(C(=O)NCc2ccc(C(=O)N3CCCCc4sccc43)cc2Cl)C1 | – | 1300 nM | 2800 nM

Results, then the compound that gave them:

Relativity [1] | EC50 (Vasopressin V2 receptor) | EC50 (Oxytocin receptor) | Compound
33% | – | – | Cc1cc(C(=O)N2CCCCc3ccccc32)ccc1CNC(=O)NCC(=O)N(C)C
– | 230 nM | 430 nM | CO[C@@H]1C[C@@H](C(=S)N2CCCN(C)CC2)N(C(=O)NCc2ccc(C(=O)N3CCCCc4sccc43)cc2Cl)C1
– | 850 nM | 33 nM | Cc1cc(C(=O)N2Cc3cnn(C)c3Nc3ccccc32)ccc1CNC(=O)N1CCC[C@H]1C(=S)N1CCCN(C)CC1
– | 1100 nM | 2300 nM | CO[C@@H]1C[C@@H](C(=O)N2CCC(N3CCCC3)CC2)N(C(=O)NCc2ccc(C(=O)N3CCCCc4sccc43)cc2Cl)C1
– | 100 nM | 480 nM | CO[C@@H]1C[C@@H](C(=S)N2CCC(N3CCCC3)CC2)N(C(=O)NCc2ccc(C(=O)N3CCCCc4sccc43)cc2Cl)C1
